Results gathered from unrelated publications.
Protocols differ between the studies behind these lines.

| Compound | test | system | conditions | logD |
| --- | --- | --- | --- | --- |
| Cc1c(C(=O)N[C@H]2CCCC[C@H]2N)nc(-c2ccc(Cl)cc2Cl)n1-c1ccc(OS(=O)(=O)CCC(F)(F)F)cc1 (racemic) | shake flask | aqueous buffer | pH 7.4 | 3.35 |
| O=C(O)CN(CCCc1ccccc1)CC(=O)N[C@H](CO)Cc1c[nH]cn1 | shake flask | PBS | 2 h, pH 7.4 | -1.3 |
| Cc1c(C(=O)N[C@@H]2CCCC[C@H]2O)nc(-c2ccc(Cl)cc2Cl)n1-c1ccc(OS(=O)(=O)CCC(F)(F)F)cc1 (relative stereo) | shake flask | aqueous buffer | pH 7.4 | > 4.4 |
| O=C(C1CCN(c2nnnn2-c2ccccc2)CC1)N1CCCc2c(Cl)cccc21 | shake flask | PBS | pH 7.4 | 3.6 |
| CCCCc1nc2c(N)nc3ccccc3c2n1Cc1ccc(N)cc1 | shake flask | PBS | pH 7.4 | 2.6 |
| C[C@]1(C(=O)O)CSC(c2ccc(OCCCCCCO)cc2O)=N1 | shake flask | aqueous buffer | pH 7.4 | 0.21 |
| CCC1=C(C)c2cc3[nH]c(cc4[nH]c(cc5nc(cc1n2)C(C)=C5CC)c(C)c4CC)c(CC)c3C | shake flask | aqueous buffer | pH 9 | 1.42 |
| CC(C)CN(C[C@@H](O)[C@H](Cc1ccccc1)NC(=O)O[C@H]1CO[C@H]2OCC[C@H]21)S(=O)(=O)c1ccc(N)cc1 | shake flask | PBS | pH 7.4 | 2.84 |
| COCCCCCCOc1ccc(C2=N[C@@](C)(C(=O)O)CS2)c(O)c1 | shake flask | aqueous buffer | pH 7.4 | 0.95 |
| O=C(O)c1ccc(-n2nc(-c3ccccc3O)nc2-c2ccccc2O)cc1 | shake flask | PBS | pH 7.4 | 0.9 |
| Cc1c(C(=O)NN2CCCCC2)nc(-c2ccc(Cl)cc2Cl)n1-c1ccc(OS(=O)(=O)CCCF)cc1 | shake flask | aqueous buffer | pH 7.4 | 4.15 |
| COC(=O)CN(CC(=O)N[C@@H](Cc1c[nH]cn1)C(=O)OC)Cc1ccccc1 | shake flask | PBS | 2 h, pH 7.4 | 0.82 |
| Cc1c(C(=O)NC2CCC(O)CC2)nc(-c2ccc(Cl)cc2Cl)n1-c1ccc(OS(=O)(=O)CCC(F)(F)F)cc1 (stereo not drawn) | shake flask | aqueous buffer | pH 7.4 | 4.2 |
| O=C(NCCN1CCCC1)c1cc(-c2ccc(CN3CCOCC3)cc2)nc2ccc(F)cc12 | shake flask | aqueous buffer | pH 7.4 | 2.5 |
| N#Cc1c[nH]c2c(C(=O)N3CCN(CCc4ccc(F)cc4)CC3)cccc12 | shake flask | aqueous buffer | pH 7.4 | 3.5 |
| COC(=O)[C@H](Cc1c[nH]cn1)NC(=O)CN(CC(=O)O)Cc1ccccc1 | shake flask | PBS | 2 h, pH 7.4 | -2.05 |
| CN1CCN(c2ccc3nc(-c4ccc5nc(-c6ccc(OCCCCNC(=S)Nc7ccc(CC(CN(CCN(CC(=O)O)CC(=O)O)CC(=O)O)N(CC(=O)O)CC(=O)O)cc7)cc6)[nH]c5c4)[nH]c3c2)CC1 (stereo not drawn) | shake flask | PBS | pH 7.4 | -1.4 |
| Cc1c(C(=O)Nc2ccc(F)nc2)nc(-c2ccc(Cl)cc2Cl)n1-c1ccc(OS(=O)(=O)CCC(F)(F)F)cc1 | shake flask | aqueous buffer | pH 7.4 | > 4.3 |
| COc1cc2c(cc1OC)CN(CCCCn1ccc3c(OCC[18F])cccc31)C2 | shake flask | aqueous buffer | pH 7.4 | 2.43 |
| COC(=O)[C@H](Cc1c[nH]cn1)NC(=O)CN(CCCc1ccccc1)CC(=O)O | shake flask | PBS | 2 h, pH 7.4 | -0.78 |
| CCCCS(=O)(=O)Oc1ccc(-n2c(-c3ccc(Cl)cc3Cl)nc(C(=O)NN3CCCCC3)c2C)cc1 | shake flask | aqueous buffer | pH 7.4 | 5.1 |
| Fc1ccc(Nc2c(-c3ccccn3)nc3ccc(C4CC4)cn23)cc1 | – | – | pH 7.4 | 2.9 |
| CN1C(C(=O)Nc2ccccn2)=C(O)c2ccccc2S1(=O)=O | shake flask | aqueous buffer | 48 h, pH 7.4 | -0.31 |
| Cc1c(C(=O)NN2CCCCC2)nc(-c2ccc(Cl)cc2Cl)n1-c1ccc(OS(=O)(=O)CCCC(F)(F)F)cc1 | shake flask | aqueous buffer | pH 7.4 | 5.3 |
| CN1CCN(c2ccc3[nH]c(-c4ccc5[nH]c(-c6ccc(O)cc6)nc5c4)nc3c2)CC1 | shake flask | PBS | pH 7.4 | 2.2 |
| CNC(=O)[C@H](Cc1c[nH]cn1)NC(=O)CN(CCCc1ccccc1)CC(=O)O | shake flask | PBS | 2 h, pH 7.4 | -1.36 |
| Cc1c(C(=O)NN2CCCCC2)nc(-c2ccc(Cl)cc2Cl)n1-c1ccc(OS(=O)(=O)CCC(C)(C)C)cc1 | shake flask | aqueous buffer | pH 7.4 | > 5.8 |
